The values below come from ChEMBL document CHEMBL1255465, “Persistence of uropathogenic Escherichia coli in the face of multiple antibiotics” (Antimicrob Agents Chemother, 2010).

Structures are written as SMILES. Active and inactive are the calls of the source. The rule behind the calls is not given here.

Data set [1] can be described thus: Drug level in Escherichia coli UTI89-infected CBA/J mouse urine at 1 mg/kg, po after 2 hrs. It counts as ADME, organism-based. Set-up: dose 1 mg/kg, route oral. The following applies: in vivo. In outline: (§1)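 Urine collected by gentle bladder pressure 2 h after oral dosing of UTI89-infected CBA/J mice. 10 μl spotted on 7-mm filter discs, placed on fresh UTI89 lawns on LB agar. Clearance diameter measured after 24 h at 37°C. Urine drug level calculated from standard curves of discs holding known antibiotic concentrations.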

In data set [2] the test system is Escherichia coli. As to the kind of experiment: Antibacterial activity against uropathogenic Escherichia coli UTI89 infected in CBA/J mouse assessed as decrease in bacterial invasion into layers of urothelium at 1 mg/kg, po administered on day 3 postinfection daily for 3 days measured on day 9 post-inoculation. The class given is functional, organism-based. The arrangement: dose 1 mg/kg.

The subject of data set [3] is Escherichia coli. As to the kind of experiment: Antibacterial activity against uropathogenic Escherichia coli UTI89 infected in CBA/J mouse assessed as decrease in bacterial invasion into layers of urothelium at 1 mg/kg, po administered on day 3 postinfection daily for 3 days measured on day 9 post-inoculation in presence of Triton X-100. The arrangement: dose 1 mg/kg. It counts as functional, organism-based.

In data set [4] the test system is Escherichia coli. As to the kind of experiment: Antibacterial activity against uropathogenic Escherichia coli UTI89 infected in human 5637 cells assessed as decrease in intracellular bacterial level at 700 to 1000 ug/ml after 12 hrs by serial dilution method. It counts as functional, organism-based. Put shortly: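 Confluent 5637 monolayers in triplicate infected with UTI89 (24-h static LB culture, type 1 pili) at MOI ~15 and spun 600 × g for 5 min. After 2 h: gentamicin 100 μg/ml for 2 h, then 10 μg/ml for 14 h. Then 12 h with drug at two concentrations. Cells lysed in 0.4% Triton X-100 and plated on LB agar. Titers expressed relative to 800 μg/ml gentamicin. ≥3 independent assays.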

In data set [5] the test system is 5637. As to the kind of experiment: Cytotoxicity against human 5637 cells assessed as mild induction of cell death by trypan blue exclusion assay. It counts as cell-based. Put shortly:
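Integrity of 5637 cells after drug treatment assessed by 0.4% trypan blue exclusion, following a standard protocol.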

Data set [6] deals with 5637. As to the kind of experiment: Cytotoxicity against human 5637 cells assessed as mild induction of cell death by LDH release assay. The class given is cell-based.
Data set [7] has as its system Escherichia coli. The data set is described as follows: Antibacterial activity against uropathogenic Escherichia coli UTI89 assessed as inhibition of biofilm formation after 24 hrs by microtiterplate-based assay. The class given is functional, organism-based. Put shortly: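 Biofilms of UTI89 formed for 48 h at 37°C without shaking in M9 (1:100 inoculum, triplicate wells). Fresh M9 ± drug (higher of two tested concentrations) then added for 24 h. Biomass stained with 0.1% crystal violet, solubilized in DMSO, read at A562, and expressed relative to untreated controls. Three independent experiments.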

Data set [8] relates to Escherichia coli. As to the kind of experiment: Antibacterial activity against uropathogenic Escherichia coli UTI89 assessed as degradation of preexisting biofilm after 24 hrs by microscopy. It counts as functional, organism-based. In outline:
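UTI89 diluted 1:100 into M9 medium and grown statically 48 h at 37°C in microtiter wells. Nonadherent cells removed, fresh M9 ± drug added for 24 h, using the higher of two tested concentrations. Viable bacteria in biofilms visualized by Live/Dead BacLight staining and microscopy.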

In data set [9] the test system is Escherichia coli. As to the kind of experiment: Antibacterial activity against uropathogenic Escherichia coli UTI89 infected in CBA/J mouse assessed as decrease in bacterial load in bladder at 1 mg/kg, po administered on day 3 postinfection daily for 3 days measured on day 9 post-inoculation. The class given is functional, organism-based. Set-up: dose 1 mg/kg. The following applies: Urinary bladder. In outline: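 Female CBA/J mice, 7–8 weeks old, inoculated transurethrally with ~10^7 CFU UTI89 (24-h static LB culture) in 50 μl PBS. From day 3, one oral gavage daily for 3 days, 50 μl; controls given water. On day 9, bladders homogenized in PBS with 0.025% Triton X-100 and plated on LB agar for CFU. 11 mice from two experiments; Mann-Whitney U test.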

For data set [10], the system named is Escherichia coli. As to the kind of experiment: Antibacterial activity against uropathogenic Escherichia coli UTI89 isolated from urine samples of infected CBA/J mouse after 24 hrs by disk diffusion assay. The class given is functional, organism-based. Put shortly:
as §1
A general note: A growth-free zone around the sample is the usual read-out of agar diffusion tests.

The compound `C[C@@H]1O[C@@H]1P(=O)(O)O` [FOSFOMYCIN] registered a Drug uptake in data set [1] of 4 µg/mL. For the same compound, the inhibition entry with Escherichia coli [2] and in the data set on Escherichia coli [9] was “inactive” throughout. Moreover, the inhibition result with Escherichia coli [3] and in the data set on Escherichia coli [4] was “Active” in each case. Further, the Activity result in the data set with 5637 [5] and in the data set on 5637 [6] was “Toxic” each time. Besides, the Biofilm inhibition activity entry with Escherichia coli [7] is “Active”. Besides, the result with Escherichia coli [8] and in the data set on Escherichia coli [10] was Active.
